In publication PMC11551477 (Pharmacology Research & Perspectives, 2024):
Where two headings read alike, the source gives them in different places.

Tests used:
[1] = Integrated PopPK analysis; assay type: in vivo, human (Japanese pediatric patients and adult population)
How it was run: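 Plasma concentrations (2611 samples, 142 Japanese subjects) were pooled from six oral-dosing studies: pediatric patients aged 6–18 y on once-daily doses for 52 weeks, healthy adult males, and fed adults with normal, mild or moderately impaired renal function. Assays were LC–MS/MS (LLOQ 0.5 ng/mL) or HPLC (LLOQ 4 ng/mL). Points with |CWRES| >6 were excluded. Model: linear two-compartment, first-order absorption with lag and first-order elimination. Covariate selection was forward (p<.05) then backward (p<.01), with condition number ≤1000. Evaluation used bootstrap and pc-VPC.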

[2] = test system: plasma protein (mainly albumin); conditions: binds mainly to albumin; cited from earlier work
[3] = cited from earlier work
[4] = healthy Japanese adult males, NCA; cited from earlier work
[5] = standard NCA analysis; cited from earlier work
[6] = test system: hyperuricemia including gout; conditions: pediatric patients weighing <40 kg and ≥40 kg; cited from earlier work
[7] = cited from earlier work; remark: listed apart in the source
[8] = 20 mg repeated, fed, NCA, cited from earlier work
[9] = Post hoc estimates of steady-state PK parameters from the PopPK final model; assay type: in vivo, human (Japanese pediatric patients and adult population); conditions: for CLss/F (apparent total body clearance at steady state) / Dose‐normalized AUCτ,ss / Dose‐normalized C max,ss: fed, mean ± SD
How it was run: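 Steady-state parameters were derived by post hoc estimation from the final PopPK model, assuming each study's dose given once daily to fed subjects. Pediatric estimates used the original maintenance doses: 20 mg for <40 kg and 40 mg for ≥40 kg. CL/F was also expressed per body weight. Outputs were CLss/F, Cmax,ss and AUCτ,ss, compared with the adult population.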

[10] = fed vs fasted, present PopPK analysis
[11] = final PopPK model, fixed effect
[12] = mild dysfunction group (CLCr-based)
[13] = moderate renal dysfunction group (CLCr-based)
[14] = adult population (n = 113), 10–160 mg once daily
[15] = pediatric patients <40 kg (n = 10), 20 mg once daily
[16] = pediatric patients weighing <40 kg vs adult population
[17] = pediatric patients weighing ≥40 kg vs adult population
[18] = pediatric patients ≥40 kg (n = 19), 40 mg once daily

## Cc1nc(-c2ccc(OCC(C)C)c(C#N)c2)sc1C(=O)O [febuxostat]
[1]; CV = SQRT(EXP(ω^2)–1) × 100
  Between-subject variability of CL/F, CV (%): 26.2%
  Between-subject variability of Ka, CV (%): 306.3%
  Between-subject variability of Q/F, CV (%): 71.3%
  Between-subject variability of V2/F, CV (%): 25.7%
  Between-subject variability of V3/F, CV (%): 54.4%
[1]; CV = σ × 100
  Residual variability, CV (%): 36.9%
[1]; bootstrap, 1000 simulations
  ALAG1, Bootstrap Median: 0.438 h
  ALAG1, Bootstrap parameter estimate Mean ± SE: 0.441 ± 0.0210 h
  CL/F, Bootstrap Median: 6.52 L/h
  CL/F, Bootstrap parameter estimate Mean ± SE: 6.52 ± 0.197 L/h
  CLEGFR, Bootstrap Median: 0.326
  CLEGFR, Bootstrap parameter estimate Mean ± SE: 0.326 ± 0.0586
  CLWGT, Bootstrap Median: 0.580
  CLWGT, Bootstrap parameter estimate Mean ± SE: 0.589 ± 0.130
  F1 (FED), Bootstrap Median: 0.839
  F1 (FED), Bootstrap parameter estimate Mean ± SE: 0.838 ± 0.0274
  Ka, Bootstrap Median: 3.51 h⁻¹
  Ka, Bootstrap parameter estimate Mean ± SE: 4.24 ± 2.78 h⁻¹
  Q/F, Bootstrap Median: 1.79 L/h
  Q/F, Bootstrap parameter estimate Mean ± SE: 1.78 ± 0.127 L/h
  V2/F, Bootstrap Median: 19.4 L
  V2/F, Bootstrap parameter estimate Mean ± SE: 19.4 ± 0.792 L
  V3/F, Bootstrap Median: 15.6 L
  V3/F, Bootstrap parameter estimate Mean ± SE: 15.5 ± 0.822 L
  σ ^2, Bootstrap Median: 0.135
  σ ^2, Bootstrap parameter estimate Mean ± SE: 0.135 ± 0.00823
  ω Ka ^2, Bootstrap Median: 2.37
  ω Ka ^2, Bootstrap parameter estimate Mean ± SE: 2.60 ± 0.908
  ω Q/F ^2, Bootstrap Median: 0.409
  ω Q/F ^2, Bootstrap parameter estimate Mean ± SE: 0.414 ± 0.0686
  ω Q/F‐V3/F ^2, Bootstrap Median: 0.302
  ω Q/F‐V3/F ^2, Bootstrap parameter estimate Mean ± SE: 0.304 ± 0.0507
  ω V2/F ^2, Bootstrap Median: 0.0633
  ω V2/F ^2, Bootstrap parameter estimate Mean ± SE: 0.0648 ± 0.0188
  ω V3/F ^2, Bootstrap Median: 0.251
  ω V3/F ^2, Bootstrap parameter estimate Mean ± SE: 0.254 ± 0.0511
[1]; [10]
  Reduction of AUCτ,ss in the fed group: 16.2%
  Reduction of C max,ss in the fed group: 16.2%
  Reduction of relative bioavailability in the fed group: 16.2%
[1]; final PopPK model
  σ ^2 (exponential error), residual variability, Estimate: 0.136
  ω CL/F‐V2/F ^2 (covariance, correlation variability), Estimate: 0.0483
  ω Ka ^2 (between-subject variability), Estimate: 2.34
  ω Q/F ^2 (between-subject variability), Estimate: 0.411
  ω Q/F‐V3/F ^2 (covariance, correlation variability), Estimate: 0.307
  ω V2/F ^2 (between-subject variability), Estimate: 0.0638
  ω V3/F ^2 (between-subject variability), Estimate: 0.259
[1]; final PopPK model, exponential error model
  ω CL/F ^2 (between-subject variability), Estimate: 0.0662
[1]; [11]
  ALAG1 (absorption lag time), Estimate: 0.437 h
  Ka (first-order absorption rate constant), Estimate: 3.43 h⁻¹
[1]; final PopPK model, power function exponent, centered at 60.6 kg
  CLWGT (covariate for effect of body weight on CL/F), Estimate: 0.584
[1]; final PopPK model, power function exponent, centered at 98.6 mL/min/1.73 m^2
  CLEGFR (covariate for effect of eGFR on CL/F), Estimate: 0.324
[1]; human, plasma, oral
  Vd/F: 19.4 L
[2]
  Plasma protein binding rate: approximately 99%
[3]
  Eliminated as unchanged drug through the urine: < 5%
[4]
  AUCinf lower in the fed group than in the fasted group: 18%
  C max lower in the fed group than in the fasted group: 28%
[5]
  Effect of sex on PK: no notable effect
[6]
  Efficacy in pediatric patients compared with adults: as effective
  Tolerability in pediatric patients compared with adults: well tolerated
[7]
  Solubility (in words): poorly soluble
[8]; [12]
  Increase of AUCτ,ss vs normal renal function group: 52.5%
  Steady‐state plasma C max,ss vs normal renal function group: did not differ noticeably
[8]; [13]
  Increase of AUCτ,ss vs normal renal function group: 67.6%
  Increase of C max,ss vs normal renal function group: 25.5%
[9]; [14]
  CLss/F (apparent total body clearance at steady state): 8.27 ± 2.00 L/h
  Dose‐normalized AUCτ,ss: 128 ± 32 ng·h/mL/mg
  Dose‐normalized C max,ss: 30.2 ± 10.6 ng/mL/mg
[9]; children or adults, Figure S2
  CL/F adjusted by body weight (post hoc estimate), males vs females: no clear difference
[9]; [15]
  CLss/F (apparent total body clearance at steady state): 4.28 ± 1.20 L/h
  Dose‐normalized AUCτ,ss: 251 ± 72 ng·h/mL/mg
  Dose‐normalized C max,ss: 42.7 ± 7.6 ng/mL/mg
[9]; [16]
  CLss/F relative to the adult population: 0.52 fold
  Dose‐normalized AUCτ,ss relative to the adult population: 1.96 fold
  Dose‐normalized C max,ss relative to the adult population: 1.41 fold
[9]; [17]
  CLss/F relative to the adult population: 0.80 fold
  Dose‐normalized AUCτ,ss relative to the adult population: 1.38 fold
  Dose‐normalized C max,ss relative to the adult population: 1.18 fold
[9]; [18]
  CLss/F (apparent total body clearance at steady state): 6.59 ± 2.45 L/h
  Dose‐normalized AUCτ,ss: 176 ± 75 ng·h/mL/mg
  Dose‐normalized C max,ss: 35.7 ± 10.4 ng/mL/mg
